Results published in ChEMBL document CHEMBL3611988, “Design and synthesis of 4-benzylpiperidine carboxamides as dual serotonin and norepinephrine reuptake inhibitors” (Bioorg Med Chem, 2015).

Tests used:
Format in all cases: cell-based
[1] = molecular target: T1, Sodium-dependent serotonin transporter (Homo sapiens, UniProt P31645); assay: Inhibition of human SERT expressed in HEK293 cells assessed as reduction of serotonin reuptake using [3H]-SERT at 1 uM after 15 mins by liquid scintillation counting relative to venlafaxine HCl
Summary of the method: (§1)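 HEK-293 cells stably transfected with hSERT or hNET, grown at 37 °C in 5% CO2, seeded in poly-lysine-coated 24-well plates for 24 h. Washed, then preincubated with test drug in uptake buffer (Tris/HEPES, NaCl, KCl, CaCl2, MgSO4, ascorbic acid, glucose; pH 7.1) at 37 °C for 15–20 min. Radiolabelled substrate added at 20 nM final for about 5 min at 37 °C. Cells washed three times with ice-cold buffer and lysed in 1% SDS.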
Target sequence in this assay (P31645 whole entry, looked up): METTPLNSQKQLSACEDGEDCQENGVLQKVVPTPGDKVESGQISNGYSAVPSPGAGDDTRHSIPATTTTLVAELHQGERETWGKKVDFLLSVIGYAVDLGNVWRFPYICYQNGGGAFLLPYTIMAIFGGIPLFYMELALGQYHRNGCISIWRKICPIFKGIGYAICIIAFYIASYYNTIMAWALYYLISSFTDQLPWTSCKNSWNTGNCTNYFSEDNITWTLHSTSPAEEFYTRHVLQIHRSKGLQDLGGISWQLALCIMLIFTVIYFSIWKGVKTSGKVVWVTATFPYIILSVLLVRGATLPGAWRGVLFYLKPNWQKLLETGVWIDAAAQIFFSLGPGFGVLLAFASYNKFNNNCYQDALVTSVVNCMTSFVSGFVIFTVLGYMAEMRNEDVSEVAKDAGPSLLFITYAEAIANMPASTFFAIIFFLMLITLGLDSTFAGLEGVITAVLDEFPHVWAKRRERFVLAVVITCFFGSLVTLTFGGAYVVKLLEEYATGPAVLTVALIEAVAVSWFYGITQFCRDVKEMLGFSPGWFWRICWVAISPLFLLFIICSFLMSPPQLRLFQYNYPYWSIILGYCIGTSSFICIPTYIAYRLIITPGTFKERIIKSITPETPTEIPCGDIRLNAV

[2] = molecular target: T2, Sodium-dependent noradrenaline transporter (Homo sapiens, UniProt P23975); assay: Inhibition of human NET expressed in HEK293 cells assessed as reduction of […] reuptake using [3H]-NET at 1 uM after 15 mins by liquid scintillation counting relative to GBR-12909; summary of the method: as §1
[3] = molecular target: T2, Sodium-dependent noradrenaline transporter; assay: Inhibition of human NET expressed in HEK293 cells assessed as reduction of […] reuptake using [3H]-NET at 3 uM after 15 mins by liquid scintillation counting relative to venlafaxine HCl; summary of the method: as §1
[4] = molecular target: T1, Sodium-dependent serotonin transporter; assay: Inhibition of human SERT expressed in HEK293 cells assessed as reduction of serotonin reuptake using [3H]-SERT after 15 mins by liquid scintillation counting
Target sequence in this assay (P31645 whole entry): as the sequence (P31645 whole entry, looked up) above

[5] = molecular target: T2, Sodium-dependent noradrenaline transporter; assay: Inhibition of human NET expressed in HEK293 cells assessed as reduction of […] reuptake using [3H]-NET after 15 mins by liquid scintillation counting; summary of the method: as §1

T2 sequence (P23975 whole entry): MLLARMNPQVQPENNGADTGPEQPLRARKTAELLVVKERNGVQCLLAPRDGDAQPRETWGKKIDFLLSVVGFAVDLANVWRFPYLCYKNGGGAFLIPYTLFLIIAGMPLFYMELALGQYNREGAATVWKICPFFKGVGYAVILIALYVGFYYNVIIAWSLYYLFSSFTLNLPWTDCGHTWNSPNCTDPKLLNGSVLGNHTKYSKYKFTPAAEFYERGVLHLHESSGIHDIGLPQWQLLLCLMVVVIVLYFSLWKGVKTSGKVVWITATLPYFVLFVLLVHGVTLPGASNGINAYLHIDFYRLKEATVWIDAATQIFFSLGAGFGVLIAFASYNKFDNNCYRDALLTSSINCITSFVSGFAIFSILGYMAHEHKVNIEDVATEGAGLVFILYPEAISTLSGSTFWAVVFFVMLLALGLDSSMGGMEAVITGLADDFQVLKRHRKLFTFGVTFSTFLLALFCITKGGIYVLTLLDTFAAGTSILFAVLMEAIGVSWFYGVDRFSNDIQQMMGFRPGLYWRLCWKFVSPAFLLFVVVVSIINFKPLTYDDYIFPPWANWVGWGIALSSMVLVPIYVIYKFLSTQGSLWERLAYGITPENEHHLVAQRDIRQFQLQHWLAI

Ratio [1]	Ratio [2]	Ratio [3]	IC50 [4] [nM]	IC50 [5] [nM]	Structure (SMILES)
0.6	1.32	–	–	–	O=C(NCCCN1CCC(Cc2ccccc2)CC1)c1cccc2ccccc12
0.77	–	1.92	–	–	O=C(NCCN1CCC(Cc2ccccc2)CC1)c1cc2ccccc2s1
0.4	–	1.54	–	–	O=C(NCCN1CCC(Cc2ccccc2)CC1)C(c1ccc(Cl)cc1)c1ccc(Cl)cc1
0.26	–	1.19	–	–	O=C(NCCCN1CCC(Cc2ccccc2)CC1)C(c1ccccc1)c1ccccc1
0.29	–	1.04	–	–	O=C(NCCN1CCC(Cc2ccccc2)CC1)C(c1ccccc1)c1ccccc1
0.91	0.1	–	–	–	O=C(NCCN1CCC(Cc2ccccc2)CC1)c1cccc2ccccc12
0.98	1	–	323	238	COc1ccc2cc(C(=O)NCCCN3CCC(Cc4ccccc4)CC3)ccc2c1
0.51	0.83	–	–	–	O=C(NCCN1CCC(Cc2ccccc2)CC1)c1ccc2cc(Br)ccc2c1
0.83	1.12	–	422	267	O=C(NCCCN1CCC(Cc2ccccc2)CC1)c1cc(Cl)cc(Cl)c1
0.63	–	1.97	–	–	COc1ccc2cc(C(=O)NCCN3CCC(Cc4ccccc4)CC3)ccc2c1
0.19	–	1.37	–	–	O=C(NCCCN1CCC(Cc2ccccc2)CC1)C(c1ccc(Cl)cc1)c1ccc(Cl)cc1
0.84	–	1.72	546	268	O=C(NCCCN1CCC(Cc2ccccc2)CC1)c1cc2ccccc2[nH]1
1.1	–	1.8	449	4750	O=C(NCCCN1CCC(Cc2ccccc2)CC1)c1cc2ccccc2s1
0.95	1.03	–	108	342	O=C(NCCCN1CCC(Cc2ccccc2)CC1)c1ccc2ccccc2c1
1.11	0.94	–	1910	885	O=C(NCCCN1CCC(Cc2ccccc2)CC1)c1ccc2cc(Br)ccc2c1
0.98	–	1.49	986	472	O=C(NCCN1CCC(Cc2ccccc2)CC1)c1ccc(-c2ccccc2)cc1
0.85	–	0.62	–	–	O=C(NCCCN1CCC(Cc2ccccc2)CC1)c1ccc2ccccc2n1
1.03	0.53	–	786	275	O=C(NCCN1CCC(Cc2ccccc2)CC1)c1ccc2ccccc2n1
0.64	1	–	–	–	O=C(NCCN1CCC(Cc2ccccc2)CC1)c1cc(Cl)cc(Cl)c1
1.01	–	1.59	56	153	O=C(NCCCN1CCC(Cc2ccccc2)CC1)c1ccc(-c2ccccc2)cc1
0.8	1.27	–	–	–	O=C(NCCN1CCC(Cc2ccccc2)CC1)c1ccc2ccccc2c1
0.58	–	1.49	–	–	O=C(NCCN1CCC(Cc2ccccc2)CC1)c1cc2ccccc2[nH]1
0.78	–	1.09	–	–	O=C(NCCN1CCC(Cc2ccccc2)CC1)c1cc2ccccc2o1
0.84	–	1.54	500	621	O=C(NCCCN1CCC(Cc2ccccc2)CC1)c1cc2ccccc2o1
